# Assay results as given in the EternaBench riboswitch data.
# Test system: MS2 coat protein
# Experiment: apparent Kd, MS2 coat protein; higher = weaker binding; RNA-MaP array; FMN 200 µM where present
# Summary of the method: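 The apparent Kd is reported as the median of filtered per-cluster binding-curve fits. To get these curves, designs transcribed by stalled E. coli RNA polymerase on Illumina sequencing-chip clusters were titrated with SNAP-549-labelled MS2 coat protein from 0.7 or 1.5 nM, doubling to 3 µM. Titrations were run without and then with constant ligand in 100 mM Tris-HCl pH 7.5, 80 mM KCl, 4 mM MgCl2, BSA, DTT, yeast tRNA and Tween-20, and green signal was normalised to red-channel RNA signal and control-cluster median Fmax.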
# [1] = designed as: ON switch for flavin mononucleotide, no ligand
# [2] = ligand present: flavin mononucleotide, designed as: ON switch for flavin mononucleotide
# [3] = designed as: OFF switch for flavin mononucleotide, no ligand
# [4] = ligand present: flavin mononucleotide, designed as: OFF switch for flavin mononucleotide
Sequence,apparent Kd [1],apparent Kd [2],apparent Kd [3],apparent Kd [4]
CCGCGACACGAAGGAUAUGUGGGUGGUAGUCUGUGCUCCGCCUACAUGAGGAUCACCCAUGUAUCACAGAAGGUCGGACGUCGA,0.0267 µM,0.125 µM,–,–
CCGGAAACGGGUAGCCUGACAUGAGGAUCACCCAUGUGAACCAAGGAUAUGGAUCCUAAUUGGAUCCAGAAGGUGGAAGGCUAC,0.243 µM,0.0453 µM,–,–
CCGGAAACGGGUAGCUGACAUGAGGAUCACCCAUGUGUUACACAGGAUAUGGAUCCUAAUUGGAUCCAGAAGGGUGUCAGCUAC,0.22 µM,0.0365 µM,–,–
CCGGAAAGGAAGGAUAUGCUAGACGAUAGUCUAGCAGAAGGUCCUACAUGAGGAUCACCCAUGUGUCCUACCGG,–,–,0.0452 µM,0.0544 µM
CCGGAAAUGCAGGAUAUCGUAUCGGAUACGAUACGAGAAGGGUAUACAUGAGGAUCACCCAUGUGUCCUGCCGG,–,–,0.0425 µM,0.0406 µM
CCGGAGACGGGUAGCCUGACAUGAGGAUCACCCAUGUGAUCCAAGGAUAUGGAUCCUAAUUGGAUCCAGAAGGUGGUUGGCUAC,0.376 µM,0.371 µM,–,–
CCGGGACAUGAGGAUCACCCAUGUUUCGUUUAUAGUAAAGCACAGGAUAUGAUGAAACAGGUUUCUCAGAAGGGUGUUCCGAAA,0.0632 µM,0.0678 µM,–,–
CCGGGUCGGGAGGAUAUUCGGGCCCAAGGGCUUGGAGAAGGCUCGACAUGAGGAUCACCCAUGUAAGUGUAAGG,–,–,0.345 µM,0.698 µM
CCGGUAUAGGAGGAUAUAGGAGUCGAUAGACACCUAGAAGGCCUGACAUGAGGAUCACCCAUGUGUCCUUCCGG,–,–,0.0196 µM,0.0558 µM
CCGUCAAUCGAGAAGGGCCUAUGUGCUACACCGGCAGGAUAUCGACAUGAGGAUCACCCAUGUUGGCGAUCCUUUUUGGCGGAC,–,–,0.135 µM,0.0365 µM
CCGUCACAUGAGGAUCACCCAUGUCAGGAUAUCUAUCAUAGCAUCGAAAGAUGCGGGUAGAGAAGGGACUAUCC,–,–,–,0.0226 µM
CCGUGACAUGAGGAUCACCCAUGUACUCGAGAAAUCGAGUGUAGAAGGGUGACCGGUCGUUUGGCACAGGAUAUACACGGUGUG,0.0166 µM,0.00892 µM,–,–
CCGUUACAUGAGGAUCACCCAUGUGAGGAUAUCGAUGUAACUAGCAGCGUGCGGGACUCGAGAAGGCACUUGGC,–,–,0.104 µM,0.0752 µM
CCGUUACAUGAGGAUCACCCAUGUGAGGAUAUCGGUGUGACUGGCAGCGUGCGGGACUCGAGAAGGCACUGGGC,–,–,0.0712 µM,0.0879 µM
CCUAAGAAAGGAUAUACACCGGUGGGCCGCUGAAUUCAGCAACAUGAGGAUCACCCAUGUAGAAGGUUUAUGGG,–,–,0.0752 µM,0.27 µM
CCUAAGGACACAGGAUAUAGCGUCGUGGCUGGGCUCCAACGGCGAGCGGCGCUAGAAGGGUGACCACAUGAGGAUCACCCAUGU,0.522 µM,0.15 µM,–,–
CCUAAGGAGACAGGAUAUAGCGUGGUGGCCGGGCUCCCACGGCGAGCGGCGCUAGAAGGGUCACUACAUGAGGAUCACCCAUGU,0.0112 µM,0.0116 µM,–,–
CCUAGAGAAGGAUAUACAUGAGGAUCACCCAUGUUCCGGCGCACAAUUAUGCGCCAAUGUAGAAGGUCUGGGCA,–,–,0.0236 µM,0.0266 µM
CCUAUACAUGAGGAUCACCCAUGUCAGGAUAUAGAAAGCUACGGAAUAGGACGUAGCACUAGAAGGGACUGGCU,–,–,0.0292 µM,0.0434 µM

Sequence,apparent Kd [1],apparent Kd [2],apparent Kd [3],apparent Kd [4]
CCUCAGUAAGGAUAUCAGCUUAUGGAGUUGGUAAUGAGAGCUGAGAAGGUACAUGAGGAUCACCCAUGUUAGUU,–,–,0.0277 µM,0.0737 µM
CCUCAUAUUUAGGAUAUGAUGGGUUAUUAUUCGUUAGAAGGAGGUACAUGAGGAUCACCCAUGUCCCGUUUGGG,–,–,0.0342 µM,0.0329 µM
CCUCCACAUGAGGAUCACCCAUGUCAGGAUAUCGUGUGUGUUUUUUCGGUCUUUCGUGCGAGAAGGGACGUCUG,–,–,0.0516 µM,0.0523 µM
CCUCCACAUUAGGAUAUCAUCAAACUAUUGUGAUGAGAAGGAAUGACAUGAGGAUCACCCAUGUUAUCGUGAUG,–,–,0.0209 µM,0.0181 µM
CCUCCCUGAGGAUAUCCACCCUCAUACAUGAGGAUCACCCAUGUUCAACCCUGGGUUCCCGGAGAAGGCAGUUUUC,–,–,0.0973 µM,0.102 µM
CCUCCCUGAGGAUAUCCACCCUCAUACAUGAGGAUCACCCAUGUUCAUCCCUGGGUACCCGGAGAAGGCAGAUUUC,–,–,0.154 µM,0.165 µM
CCUCGCUGUUAGAAGGCACCUUCGGCUUUGGCUUUUGGAGUUGGGCGAUGGUGAGGAUAUAACAUGAGGAUCACCCAUGUUCAA,–,–,–,0.0651 µM
CCUCUACAUGAGGAUCACCCAUGUGAGGAUAUCUCGGAAAAGCCACUUAAGGUACUCCAGAGAAGGCACGUGUA,–,–,0.0146 µM,0.0237 µM
CCUCUACAUGAGGAUCACCCAUGUGAGGAUAUCUCGGAACAACCACUUAAGGCACUCCAGAGAAGGCACGUGUA,–,–,0.0149 µM,0.0209 µM
CCUCUUGGGCAAGGAUAUCCUGCGCGGUUCCGGUUCGUGUCUGUCACAUGAGGAUCACCCAUGUGGGAGAAGGUGCCUGCGGUC,–,–,0.0179 µM,0.0242 µM
CCUGAGUCAGGAUAUUGUACCGGCCUGAAGCCAGGCCGGCCCAAGAAGGGACAUGAGGAUCACCCAUGUGAAAA,–,–,0.0359 µM,0.0739 µM
CCUGCACAUGAGGAUCACCCAUGUUAGGAUAUAUUUGACCGUGGAAUUACCAUUGGAAGUAGAAGGAACAUGUA,–,–,0.0161 µM,0.018 µM
CCUGUGUGAGGAUAUGGUGUUAAAAAAAAGGAAUAGCUCCUCCAGAAGGCACAUGAGGAUCACCCAUGUCGUGG,–,–,0.0234 µM,0.0571 µM
CCUUAGUAAGGAUAUCAGCUUAUAGAGUUGGUAAUGAGAGCUGAGAAGGUACAUGAGGAUCACCCAUGUUAGUU,–,–,0.0211 µM,0.0351 µM
CCUUUACAUGAGGAUCACCCAUGUCAGGAUAUCCUGUGGUGUUGUCUCGGGCGACACAUGAGCCAGGAGAAGGGACGAAGGGAA,–,–,0.049 µM,0.0764 µM
CCUUUGUCAGGAUAUCGAAAAGGGAGGCCAAAAGCCUCCGGUGAGAAGGGACAUGAGGAUCACCCAUGUGAAAA,–,–,0.0464 µM,0.159 µM
CGAACCAUGUAGAAGGCUGUCUUAAAAUAGGACAGAGGAUAUACAUGAGGAUCACCCAUGUACUCCUUUAAAAGGUUCGAAAUA,–,–,–,0.00703 µM
CGAAGUCCGUAGAAGGGUGACAUGAGGAUCACCCAUGUGCGAGCCGAGGGAGUCAGCGGCUCGCCACAGGAUAUACGGAGCACG,0.0335 µM,0.0217 µM,–,–
CGAAGUCCGUAGAAGGGUGACAUGAGGAUCACCCAUGUGCGAGCGGAGGGAGUCAGCGGCUCGCCACAGGAUAUACGGAGCACG,0.0612 µM,0.051 µM,–,–

Sequence,apparent Kd [1],apparent Kd [2],apparent Kd [3],apparent Kd [4]
CGAGUUUUUGAGAAGGCAUAUUAUAAUAUUCCACAUGUUUACAUGAGGAUCACCCAUGUUUACUAUGAGGAUAUCAGAAUGUCG,–,–,0.00472 µM,0.00454 µM
CGAUAACAUAGUUAUCCGUAACGGACAUGAGGAUCACCCAUGUAGGAUAUGUUACUAAACUAGUAACAGAAGGACAUGAGUCUU,–,–,–,0.295 µM
CGAUAAUAUAGUUAUCCGUAACGGACAUGAGGAUCACCCAUGUAGGAUAUGUUACUCAACGAGUAACAGAAGGACAUGAGUCUU,–,–,0.0148 µM,0.109 µM
CGAUAGGACAGAGGAUAUACACAUGAGGAUCACCCAUGUGAUUACAACGCUUAAGCUCCAAACAUGUAGAAGGCUGUCCUAUCG,–,–,0.0217 µM,0.0279 µM
CGAUAUUAUGCAGGAUAUCUAUCUUGAAUGAGGAGAGAAGGGCAUAGGGAGACAUAAGCCUUAUUACAUGAGGAUCACCCAUGU,–,–,0.0112 µM,0.00938 µM
CGAUCACAUGUCAGGAUAUGCGAGCUUGUAUCGCCGUAGAAGGGACAUGAGGAUCACCCAUGUCCGAUCAUUCG,–,–,0.0283 µM,0.0521 µM
CGAUCGUGUAGAGGAUAUGUUAUACAUGAGGAUCACCCAUGUGAGGUGGAAAUAUUUAAUUACAUACAGAAGGCUACACGAUCG,–,–,0.269 µM,0.227 µM
CGAUUGACGUAGAAGGGACUUAAGGGACAAAGCAUGCGAACGGACGGACAUGAGGAUCACCCAUGUCAGGAUAUACGUUCAUUU,–,–,0.00527 µM,0.006 µM
CGCAAACAUGAGGAUCACCCAUGUCAAUGUGAUCAAGGAUAUGGGUUCCGAAAUGGAACACCAGAAGGUGAGUAAU,0.142 µM,0.0373 µM,–,–
CGCAAGUCAGGAUAUUCGACUGGUCCAUCUGUGGAUUUGUAGGAGAAGGGACAUGAGGAUCACCCAUGUUUGUU,–,–,0.0306 µM,0.0239 µM
CGCACACAUGAGGAUCACCCAUGUGAGGAUAUCAUGCUUCGUAGUAAACUACGAAGUGUGAGAAGGCACAUGUC,–,–,0.0312 µM,0.102 µM
CGCACUGAUAGAGGAUAUGUUUAACAUGAGGAUCACCCAUGUGUACAAGAAUCAAUAUUUAUCAAACAGAAGGCUAUUAGUGCG,–,–,0.00506 µM,0.00408 µM
CGCACUUAUAGAGGAUAUGUUAAACAUGAGGAUCACCCAUGUGAUUUAGUAUCAAUAUUAGUGAAACAGAAGGCUAUUAGUGCG,–,–,0.0134 µM,0.0129 µM
CGCAGUACUUAGGUACUACACAUGAGGAUCACCCAUGUAUCACAGGAUAUGCAUGAUAUAUUCAGGCAGAAGGGUGAUCUUACC,0.0545 µM,0.13 µM,–,–
CGCAUGCGUAGUAUUAGUUGCUGACAGGAUAUGACAUGAGGAUCACCCAUGUUUAUUAAGAAGAUUCAGAAGGGUCACGUUGCG,–,–,0.00687 µM,0.0058 µM
CGCGAAAACAUAGGAUAUUGUUACAUGAGGAUCACCCAUGUCAACCAUGUAGCUCGAAUUGUUGUCAAGAAGGAUGAGGUCGCG,0.0184 µM,0.022 µM,–,–
CGCGAACAGUUUUACAUGAGGAUCACCCAUGUGGACUCAUGGUAGGAUAUCGGGAAGGAGGAAACCGAGAAGGGCUGGUGAGCC,0.312 µM,0.256 µM,–,–
CGCGCGGUGUAGAAGGGUGACAUGAGGAUCACCCAUGUGCGGAGGCGCCCAUUGACGCCUCCGCCACAGGAUAUACACCACGCC,0.0468 µM,0.0669 µM,–,–
